Assays:
Cannabinoid receptor 1 = Cannabinoid receptor 1 (Homo sapiens, UniProt P21554); assay: Displacement of [3H]CP-55940 from human recombinant CB1 receptor expressed in HEK293 cells by scintillation counting; type: cell-based
Homo sapiens [1] = species: Homo sapiens; assay: Selectivity ratio of IC50 for human recombinant DAGLalpha over Ki for human recombinant CB1 receptor
[2] = Selectivity ratio of IC50 for human recombinant DAGLalpha over IC50 for rat brain membrane FAAH
[3] = Selectivity ratio of IC50 for human recombinant DAGLalpha over IC50 for african green monkey MAGL
Cannabinoid receptor 2 = Cannabinoid receptor 2 (Homo sapiens, UniProt P34972); assay: Displacement of [3H]CP-55940 from human recombinant CB2 receptor expressed in HEK293 cells by scintillation counting; type: cell-based
Chain of Cannabinoid receptor 2 (P34972 whole entry): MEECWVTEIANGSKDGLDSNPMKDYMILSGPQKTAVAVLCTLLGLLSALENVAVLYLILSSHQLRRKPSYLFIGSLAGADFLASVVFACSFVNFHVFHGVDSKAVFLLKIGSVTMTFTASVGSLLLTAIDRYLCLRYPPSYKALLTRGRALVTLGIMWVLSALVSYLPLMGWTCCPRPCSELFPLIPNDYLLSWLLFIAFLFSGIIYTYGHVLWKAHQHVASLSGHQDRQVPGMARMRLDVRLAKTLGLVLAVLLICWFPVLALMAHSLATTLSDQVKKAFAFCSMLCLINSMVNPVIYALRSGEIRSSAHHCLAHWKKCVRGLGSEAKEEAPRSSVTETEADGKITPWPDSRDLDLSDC

[4] = biological target: T1, Diacylglycerol lipase-alpha (Homo sapiens, UniProt Q9Y4D2); assay: Inhibition of human recombinant DAGL-alpha-mediated sn-1-[14C]oleoyl-2-arachidonoyl-glycerol hydrolysis to 2-AG overexpressed in african green monkey COS7 cell membrane by scintillation counting; type: cell membranes, COS-7
T1 sequence (Q9Y4D2 whole entry): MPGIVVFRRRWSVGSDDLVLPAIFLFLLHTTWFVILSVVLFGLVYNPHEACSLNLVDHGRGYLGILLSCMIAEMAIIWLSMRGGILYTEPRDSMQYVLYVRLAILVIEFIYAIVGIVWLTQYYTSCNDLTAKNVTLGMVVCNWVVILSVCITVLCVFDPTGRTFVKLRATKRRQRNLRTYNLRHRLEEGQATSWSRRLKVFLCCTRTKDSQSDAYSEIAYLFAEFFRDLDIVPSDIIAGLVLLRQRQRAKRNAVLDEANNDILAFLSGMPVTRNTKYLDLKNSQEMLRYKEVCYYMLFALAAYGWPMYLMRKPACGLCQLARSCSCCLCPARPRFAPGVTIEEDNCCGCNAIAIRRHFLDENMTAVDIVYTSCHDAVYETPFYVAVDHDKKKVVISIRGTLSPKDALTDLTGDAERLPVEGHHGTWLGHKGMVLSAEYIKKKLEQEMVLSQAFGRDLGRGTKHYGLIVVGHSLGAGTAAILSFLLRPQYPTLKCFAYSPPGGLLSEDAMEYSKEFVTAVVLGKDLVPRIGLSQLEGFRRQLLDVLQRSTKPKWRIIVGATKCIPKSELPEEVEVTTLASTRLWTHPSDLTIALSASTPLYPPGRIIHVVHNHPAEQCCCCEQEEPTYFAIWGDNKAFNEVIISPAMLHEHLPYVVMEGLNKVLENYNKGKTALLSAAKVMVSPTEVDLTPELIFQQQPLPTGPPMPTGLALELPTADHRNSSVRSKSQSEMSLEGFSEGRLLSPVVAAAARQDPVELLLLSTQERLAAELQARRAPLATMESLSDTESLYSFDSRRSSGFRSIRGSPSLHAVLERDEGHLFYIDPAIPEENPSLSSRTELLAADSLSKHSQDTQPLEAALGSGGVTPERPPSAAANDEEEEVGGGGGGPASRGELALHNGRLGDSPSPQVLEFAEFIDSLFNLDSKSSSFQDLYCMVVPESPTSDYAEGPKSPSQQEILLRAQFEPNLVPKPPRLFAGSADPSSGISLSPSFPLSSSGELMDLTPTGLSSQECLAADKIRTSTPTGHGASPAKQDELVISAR

[5] = biological target: T2, Fatty-acid amide hydrolase 1 (Rattus norvegicus, UniProt P97612); assay: Inhibition of FAAH-mediated [14C]anandamide hydrolysis in rat brain membrane; type: cell membranes
T2 sequence (P97612 whole entry): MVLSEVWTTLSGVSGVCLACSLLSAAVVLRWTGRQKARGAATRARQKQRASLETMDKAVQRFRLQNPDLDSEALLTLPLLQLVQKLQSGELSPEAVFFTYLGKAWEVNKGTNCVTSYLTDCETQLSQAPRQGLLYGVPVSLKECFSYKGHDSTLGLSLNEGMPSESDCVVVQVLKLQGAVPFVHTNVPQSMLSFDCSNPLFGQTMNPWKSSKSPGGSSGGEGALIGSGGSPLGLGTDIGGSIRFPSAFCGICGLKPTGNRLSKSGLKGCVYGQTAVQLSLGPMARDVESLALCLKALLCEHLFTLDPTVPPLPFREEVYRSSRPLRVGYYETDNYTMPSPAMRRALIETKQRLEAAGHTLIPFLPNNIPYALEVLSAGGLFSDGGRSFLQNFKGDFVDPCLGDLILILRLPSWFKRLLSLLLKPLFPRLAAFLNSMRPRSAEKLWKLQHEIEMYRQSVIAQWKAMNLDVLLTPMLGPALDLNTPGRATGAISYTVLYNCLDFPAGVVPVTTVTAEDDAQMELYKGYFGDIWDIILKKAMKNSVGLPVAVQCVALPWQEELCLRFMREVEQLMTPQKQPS
Method in brief: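 The mixture was extracted with 2 volumes of CHCl3/CH3OH 1/1. [14C]ethanolamine in the aqueous phase was measured by scintillation counting.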

[6] = Inhibition of MAGL-mediated [14C]2-arachidonoyl glycerol hydrolysis to [3H]arachidonic acid in african green monkey COS cell cytosolic fraction by scintillation counting; type: cell-based, Chlorocebus aethiops; details: in the assay text read “[3H]2-arachidonoyl glycerol” for “[14C]2-arachidonoyl glycerol”
Method in brief: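 The 10000g cytosolic fraction of COS-7 cells, taken as the MAGL source, was incubated with 2-[3H]arachidonoylglycerol (1.0 mCi/mmol, 25 µM) in 50 mM Tris-HCl, pH 7.0, for 20 min at 37 °C. Products were separated by TLC. [3H]arachidonic acid was quantified by scintillation counting as the measure of activity.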

Homo sapiens [7] = species: Homo sapiens; assay: Selectivity ratio of IC50 for human recombinant DAGLalpha over Ki for human recombinant CB2 receptor
[8] = Inhibition of ionomycin-induced stimulation of 2-AG biosynthesis in mouse N18TG2 cells at 0.3 uM; type: functional
Method in brief: (§1)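 Confluent mouse N18TG2 neuroblastoma cells attached to dishes were incubated for 20 min at 37 °C in medium containing 3 µM ionomycin, with vehicle or test compound. The reaction was stopped with ice-cold methanol and lipids were extracted three times with CHCl₃. Lyophilized lipids were assayed for 2-AG by isotope-dilution LC-MS. Values are % change in 2-AG levels versus vehicle (means ± SEM, N = 3).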

[9] = Inhibition of ionomycin-induced stimulation of 2-AG biosynthesis in mouse N18TG2 cells at 1 uM; type: functional; method in brief: as §1
[10] = Selectivity ratio of IC50 for african green monkey MAGL over Ki for human recombinant CB2 receptor
[11] = Selectivity ratio of IC50 for african green monkey MAGL over IC50 for human recombinant DAGLalpha
[12] = Selectivity ratio of IC50 for african green monkey MAGL over Ki for human recombinant CB1 receptor
[13] = Enhancement of ionomycin-induced stimulation of 2-AG biosynthesis in mouse N18TG2 cells at 1.5 uM; type: functional; method in brief: as §1
[14] = Selectivity ratio of IC50 for african green monkey MAGL over IC50 for rat brain membrane FAAH

Chain of Cannabinoid receptor 1 (P21554 whole entry): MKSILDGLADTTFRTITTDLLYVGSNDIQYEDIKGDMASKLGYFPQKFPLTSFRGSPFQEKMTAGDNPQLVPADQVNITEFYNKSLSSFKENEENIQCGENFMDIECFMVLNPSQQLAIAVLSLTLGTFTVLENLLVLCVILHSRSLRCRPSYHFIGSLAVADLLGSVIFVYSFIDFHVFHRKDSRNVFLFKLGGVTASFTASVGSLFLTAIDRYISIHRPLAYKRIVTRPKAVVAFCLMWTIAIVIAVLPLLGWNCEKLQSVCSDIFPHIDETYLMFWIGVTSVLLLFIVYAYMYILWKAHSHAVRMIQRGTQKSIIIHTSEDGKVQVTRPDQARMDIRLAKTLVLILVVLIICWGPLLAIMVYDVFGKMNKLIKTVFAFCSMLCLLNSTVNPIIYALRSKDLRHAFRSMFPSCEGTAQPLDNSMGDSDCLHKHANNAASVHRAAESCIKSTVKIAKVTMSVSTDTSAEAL

| Ki (Cannabinoid receptor 1) | Ki (Cannabinoid receptor 2) | IC50 [4] | IC50 [5] | IC50 [6] | SMILES | other results |
| --- | --- | --- | --- | --- | --- | --- |
| 8.6 µM | > 10 µM | 0.43 µM | 6.6 µM | > 10 µM | CCCCCCCCCCC[C@@H](C[C@@H]1OC(=O)[C@H]1CCCCCC)OC(=O)[C@@H](NC(C)=O)[C@@H](C)CC | Ratio (Homo sapiens [1]): 15; Ratio IC50 [2]: 15; Ratio IC50 [3]: 15; Ratio (Homo sapiens [7]): 15 |
|  |  | > 25 µM | 10.4 µM | > 10 µM | CCCCCCCCCCC[C@@H](C[C@@H]1OC(=O)[C@H]1CCCCCC)OC(=O)CCC(C)C |  |
|  |  | 25 µM | > 50 µM | > 10 µM | CCCCCCCCCCC[C@@H](C[C@@H]1OC(=O)[C@H]1CCCCCC)OC(=O)[C@@H](N)Cc1ccccc1 |  |
|  |  | 25 µM | > 50 µM | > 10 µM | CCCCCCCCCCC[C@H](O)C[C@@H]1OC(=O)[C@H]1CCCCCC |  |
| 3.1 µM | > 10 µM | 0.043 µM | > 50 µM | 1 µM | CCCCCCCCCCC[C@@H](C[C@@H]1OC(=O)[C@H]1CCCCCC)OC(=O)[C@H](C)NC=O | Ratio (Homo sapiens [1]): 23; Ratio IC50 [2]: 23; Ratio IC50 [3]: 23; Ratio (Homo sapiens [7]): 23 |
|  |  | > 25 µM | > 50 µM | > 10 µM | CCCCCCCCCCC[C@@H](C[C@@H]1OC(=O)[C@H]1CCCCCC)OC(=O)[C@H](CC(C)C)NC(=O)OC(C)(C)C |  |
|  |  |  |  | > 10 µM | CCCCCCCCCCC[C@@H](C[C@@H]1OC(=O)[C@H]1CCCCCC)OC(=O)[C@@H](CC(C)C)NC=O |  |
|  |  | > 25 µM | > 50 µM | > 10 µM | CCCCCCCCCCC[C@@H](C[C@@H]1OC(=O)[C@H]1CCCCCC)OC(=O)CNC(=O)OCc1ccccc1 |  |
|  |  | > 25 µM | > 50 µM | > 10 µM | CCCCCCCCCCC[C@@H](C[C@@H]1OC(=O)[C@H]1CCCCCC)OC(=O)[C@@H](N)CC(C)C |  |
|  |  | 25 µM | > 50 µM | > 10 µM | CCCCCCCCCCC[C@@H](C[C@@H]1OC(=O)[C@H]1CCCCCC)OC(=O)[C@H](Cc1ccccc1)NC=O |  |
|  |  | > 25 µM | > 50 µM | > 10 µM | CCCCCCCCCCC[C@@H](C[C@@H]1OC(=O)[C@H]1CCCCCC)OC(=O)[C@H](CC(C)C)NC(=O)OCc1ccccc1 |  |
| 2.3 µM | > 10 µM | 0.8 µM | > 50 µM | 1.7 µM | CCCCCCCCCCC[C@@H](C[C@@H]1OC(=O)[C@H]1CCCCCC)OC(=O)CNC(C)=O |  |

Further lines, the molecule ahead of its results:

| SMILES | Ki (Cannabinoid receptor 1) | Ki (Cannabinoid receptor 2) | IC50 [4] | IC50 [5] | IC50 [6] | other results |
| --- | --- | --- | --- | --- | --- | --- |
| CCCCCCCCCCC[C@@H](C[C@@H]1OC(=O)[C@H]1CCCCCC)OC(=O)[C@@H](NC=O)[C@@H](C)CC | 6 µM | > 10 µM | 0.016 µM | > 50 µM | > 10 µM | Ratio (Homo sapiens [1]): 23; inhibition at 0.3 µM [8]: 57.3%; Ratio IC50 [2]: 23; Ratio IC50 [3]: 23; Ratio (Homo sapiens [7]): 23 |
| CCCCCCCCCCC[C@@H](C[C@@H]1OC(=O)[C@H]1CCCCCC)OC(=O)CCNC=O | 1.9 µM | 6.4 µM | 0.6 µM | > 50 µM | 0.4 µM |  |
| CCCCCCCCCCC[C@@H](C[C@@H]1OC(=O)[C@H]1CCCCCC)OC(=O)[C@@H]1CCCN1C=O | 1.7 µM | 7.4 µM | 1.1 µM | 3.4 µM | > 10 µM |  |
| CCCCCCCCCCC[C@@H](C[C@@H]1OC(=O)[C@H]1CCCCCC)OC(=O)[C@H](Cc1ccccc1)NC(=O)OCc1ccccc1 |  |  | > 25 µM | > 50 µM | > 10 µM |  |
| CCCCCCCCCCC[C@@H](C[C@@H]1OC(=O)[C@H]1CCCCCC)OC(=O)[C@@H]1CCC(=O)N1 | 2.6 µM | > 10 µM | 0.1 µM | > 50 µM | 3.5 µM | Ratio (Homo sapiens [1]): 15; Ratio IC50 [2]: 15; Ratio IC50 [3]: 15; Ratio (Homo sapiens [7]): 15 |
| CCCCCCCCCCC[C@@H](C[C@@H]1OC(=O)[C@H]1CCCCCC)OC(=O)[C@@H](NC=O)C(C)C | 5.7 µM | > 10 µM | 0.035 µM | > 50 µM | > 10 µM | Ratio (Homo sapiens [1]): 23; Ratio IC50 [2]: 23; Ratio IC50 [3]: 23; Ratio (Homo sapiens [7]): 23 |
| CCCCCCCCCCC[C@@H](C[C@@H]1OC(=O)[C@H]1CCCCCC)OC(=O)[C@H](CC(C)C)NC=O [ORLISTAT] | 2.5 µM | > 10 µM |  |  | > 10 µM | inhibition at 1 µM [9]: 79.8% |
| CCCCCCCCCCC[C@@H](C[C@@H]1OC(=O)[C@H]1CCCCCC)OC(=O)[C@@H](CC(C)C)NC(=O)OCc1ccccc1 |  |  | > 25 µM | > 50 µM | > 10 µM |  |
| CCCCCCCCCCC[C@@H](C[C@@H]1OC(=O)[C@H]1CCCCCC)OC(=O)[C@@H](NC(C)=O)C(C)C | 8.4 µM | > 10 µM | 0.46 µM | > 50 µM | > 10 µM | Ratio (Homo sapiens [1]): 15; Ratio IC50 [2]: 15; Ratio IC50 [3]: 15; Ratio (Homo sapiens [7]): 15 |
| CCCCCCCCCCC[C@@H](C[C@@H]1OC(=O)[C@H]1CCCCCC)OC(=O)CNC=O | > 10 µM | > 10 µM | 2.8 µM | 3 µM | 0.41 µM | Ratio [10]: 7; Ratio IC50 [11]: 7; Ratio [12]: 7; Activity [13]: 55%; Ratio IC50 [14]: 7 |

— ChEMBL document CHEMBL1142489, “Tetrahydrolipstatin analogues as modulators of endocannabinoid 2-arachidonoylglycerol metabolism” (J Med Chem, 2008)
